One data set in a line: Encapsulation. The conditions noted are these: estimated from FITC signals of supernatants of broken minus un-broken NPs. Type of data set: physicochemical. The essentials:
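PLGA (5 mg/mL in acetonitrile) containing FITC-labelled peptide was injected at 2 mL/min into 0.1% PVA and stirred 48 h. Particles were washed three times (15,000 rpm, 10 min) and freeze-dried. 1 mg NPs was disrupted in 50% DMSO/0.5% SDS/0.1 M NaOH for 1 h. FITC was read at 488/520 nm against a free-peptide calibration line. Surface-adsorbed fraction = broken minus unbroken supernatant signal. Triplicate.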

A short description of data set [1]: In vitro release from PLGA-NPs. The conditions noted are these: 1 mg NPs in 1.5 mL PBS pH 7.2, 37 °C, FITC fluorescence, triplicate. Format: physicochemical.

With βAla-G-βAla-QL-PEG-AAFAARA [Ctrl PEG], the “peptide adsorbed on the external surface of NPs” value in “Encapsulation” was ~ 63%.
Turning to “βAla-G-βAla-QL-PEG-AAFAARAV [Ctrl PEG-Val]”, the “peptide released from PLGA-NPs at 0.5 h” value in data set [1] is 100%.

Source of the values: article PMC11268778 (International Journal of Nanomedicine, 2024).
